Target: Protein kinase C (PKC)
Experiment: Inhibition of protein kinase C (PKC) purified from rat brain
Outline: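 Mostly purified rat brain PKC, histone kinase assay on ice-set tubes: 3 nM TPA, 8 μg/mL phosphatidylserine, 1 mM EGTA (no calcium), 4% glycerol, 20 mM Tris-Cl pH 7.4. Started with [γ-32P]ATP (20 μM), MgCl2 10 mM, p-nitrophenyl phosphate 5 mM, lysine-rich histone 240 μg/mL; 30 °C, 10 min; radioactivity counted. Compounds 0.16–160 μg/mL, 2.4% DMSO final; duplicate runs averaged.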

Row | Structure (SMILES) | IC50 [µM]
1 | CCCCCCCCCCCCCCCC1(OC)C[N+](C)(C)CCO1.[Br-] (configuration not stated) | 3.9
2 | CCCCCCCCCCCCC1(O)C[N+](C)(C)CCO1.[Br-] (configuration not stated) | 13
3 | CCCCCCCCCCCCCC1(O)C[N+](C)(C)CCO1.[Br-] (configuration not stated) | 12
4 | CCCCCCCCCCCCCCC1(O)C[N+](C)(C)CCO1.[Br-] (configuration not stated) | 7.6
5 | CCCCCCCCCCCCCCCC1(O)C[N+](C)(C)CCO1.[Br-] (configuration not stated) | 7.3
6 | CCCCCCCCCCC1(O)C[N+](C)(C)CCO1.[Br-] (configuration not stated) | 170
7 | CCCCCCCCCCCCCCC[C@@]1(O)C[N+](C)(C)C[C@@H](CC(=O)[O-])O1 [HEMIACYLCARNITINIUM] | 49.6

Now from value to compound:

Row | IC50 [µM] | Structure (SMILES)
8 | 6.5 | CCCCCCCCCCCCCCCCCCC1(O)C[N+](C)(C)CCO1.[Br-] (configuration not stated)
9 | 6.9 | CCCCCCCCCCCCCCCC(=O)C[N+](C)(C)CCCO.[Br-]
10 | 7.6 | CCCCCCCCCCCCCCCCC1(O)C[N+](C)(C)CCO1.[Br-] (configuration not stated)
11 | 7.1 | CCCCCCCCCCCCCCCCCC1(O)C[N+](C)(C)CCO1.[Br-] (configuration not stated)
12 | 15.8 | CCCCCCCCCCCCCCCC(=O)OC(CC(=O)[O-])C[N+](C)(C)C (racemic) [Palmitoyl-carnitine]
